Experimental data published in ChEMBL document CHEMBL1150162, “Antimicrobial activities of naphthazarins from Arnebia euchroma” (2002).
≈ marks a conversion by molar mass, not a printed value. Calls of active or inactive are those of the source. The calls are words filed in the database; no cut-off is given here.

Tests used:
OVCAR-3 = assay: Cytotoxicity against human OVCAR-3 cells after 48 hrs by MTT assay; assay type: functional; conditions: OVCAR-3, 48 h, read-out: CD50 (the source's name)
Method in brief: (§1)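 Cells seeded at 5 × 10^3 per well, grown 24 h, then given 2-fold dilutions of sample for 48 h. Medium replaced with serum-free medium, MTT added (5 mg/mL stock) for 2 h at 37 °C, formazan dissolved in DMSO, OD read at 550 nm. CD50 is the concentration giving 50% reduction in net cell increase. Quadruplicate, repeated at least twice.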

Staphylococcus aureus [1] = assay: Antibacterial activity against Staphylococcus aureus after 48 hrs by broth microdilution method; assay type: functional
Staphylococcus aureus [2] = assay: Ratio of MBC to MIC for Staphylococcus aureus; assay type: functional
HepG2 = assay: Cytotoxicity against human HepG2 cells after 48 hrs by MTT assay; assay type: functional; conditions: HepG2, 48 h, read-out: CD50 (the source's name); method in brief: as §1
Enterococcus faecium [3] = assay: Antibacterial activity against vancomycin-resistant Enterococcus faecium F935 expressing VanA after 24 hrs by broth microdilution method; assay type: functional; conditions: F935, 24 h
Method in brief: (§2)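 2-fold serial dilutions of test agent in LB broth, DMSO under 5% final. Inoculum about 5 × 10^5 CFU/mL, confirmed by LB agar plating. Incubated 24 h at 35 °C in ambient air. MIC is the lowest concentration with no visible growth. Three repeats; oxacillin, vancomycin and chloramphenicol as positive controls.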

HeLa = assay: Cytotoxicity against human HeLa cells after 48 hrs by MTT assay; assay type: functional; conditions: read-out: CD50 (the source's name); method in brief: as §1
Enterococcus faecalis [4] = assay: Antibacterial activity against vancomycin-resistant Enterococcus faecalis CKU-17 expressing VanB after 24 hrs by broth microdilution method; assay type: functional; conditions: CKU-17, 24 h; method in brief: as §2
Pseudomonas aeruginosa = assay: Antibacterial activity against Pseudomonas aeruginosa up to 100 ug/mL after 24 hrs by broth microdilution method; assay type: functional, organism-based
Method in brief: (§3)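 Broth microdilution with 2-fold serial dilutions in LB broth, compounds from DMSO stocks (DMSO below 5% final), inoculum about 5 × 10^5 CFU/mL. Incubated 24 h at 35 °C in ambient air. MIC is the lowest concentration with no visible growth. Experiments repeated three times.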

Escherichia coli = assay: Antibacterial activity against Escherichia coli up to 100 ug/mL after 24 hrs by broth microdilution method; assay type: functional, organism-based; method in brief: as §3
Enterococcus faecium [5] = assay: Antibacterial activity against vancomycin-resistant Enterococcus faecium F935 expressing VanA after 48 hrs by broth microdilution method; assay type: functional
Enterococcus faecalis [6] = assay: Antibacterial activity against vancomycin-resistant Enterococcus faecalis CKU-17 expressing VanB after 48 hrs by broth microdilution method; assay type: functional
Staphylococcus aureus [7] = assay: Antibacterial activity against methicillin-resistant Staphylococcus aureus 8-8S after 48 hrs by broth microdilution method; assay type: functional
Enterococcus faecium [8] = assay: Ratio of MBC to MIC for vancomycin-resistant Enterococcus faecium F935 expressing VanA; assay type: functional
Enterococcus faecalis [9] = assay: Antibacterial activity against Enterococcus faecalis after 48 hrs by broth microdilution method; assay type: functional
Staphylococcus aureus [10] = assay: Antibacterial activity against methicillin-resistant Staphylococcus aureus 8-8S after 24 hrs by broth microdilution method; assay type: functional
Method in brief: as §2, with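 “in […]” for “in LB”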

Enterococcus faecalis [11] = assay: Antibacterial activity against Enterococcus faecalis after 24 hrs by broth microdilution method; assay type: functional; method in brief: as §2
Staphylococcus aureus [12] = assay: Antibacterial activity against Staphylococcus aureus after 24 hrs by broth microdilution method; assay type: functional
Method in brief: as §2, with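 “in […]” for “in LB”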

Enterococcus faecalis [13] = assay: Ratio of MBC to MIC for Enterococcus faecalis; assay type: functional
Staphylococcus aureus [14] = assay: Ratio of MBC to MIC for methicillin-resistant Staphylococcus aureus 8-8S; assay type: functional
Enterococcus faecalis [15] = assay: Ratio of MBC to MIC for vancomycin-resistant Enterococcus faecalis CKU-17 expressing VanB; assay type: functional
Enterococcus faecium [16] = assay: Antibacterial activity against vancomycin-resistant Enterococcus faecium F935 expressing VanA assessed as reduction of bacterial count at MIC up to 6 hrs by time kill assay; assay type: functional, organism-based
Method in brief: (§4)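 Time-kill in LB broth with multiples of the broth microdilution MIC (1/2 to 8× MIC). Starting inoculum about 5 × 10^5 CFU/mL, incubated at 35 °C. Samples taken at 0, 2, 4, 6 and 24 h, dilution-plated on LB agar, and counted after 24 h. Detection limit 100 CFU/mL.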

Enterococcus faecalis [17] = assay: Antibacterial activity against vancomycin-resistant Enterococcus faecalis CKU-17 expressing VanB assessed as reduction of bacterial count at MIC up to 6 hrs by time kill assay; assay type: functional, organism-based; method in brief: as §4
Enterococcus faecalis [18] = assay: Antibacterial activity against vancomycin-resistant Enterococcus faecalis CKU-17 expressing VanB assessed as reduction of bacterial count at >=2 times MIC within 4 hrs by time kill assay; assay type: functional, organism-based; method in brief: as §4
Enterococcus faecium [19] = assay: Antibacterial activity against vancomycin-resistant Enterococcus faecium F935 expressing VanA assessed as reduction of bacterial count at >=2 times MIC concentration within 4 hrs by time kill assay; assay type: functional, organism-based; method in brief: as §4

| Compound | CC50 (OVCAR-3) [µg/mL] | MBC (Staphylococcus aureus [1]) [µg/mL] | Ratio (Staphylococcus aureus [2]) | CC50 (HepG2) [µg/mL] | MIC (Enterococcus faecium [3]) [µg/mL] | CC50 (HeLa) [µg/mL] | MIC (Enterococcus faecalis [4]) [µg/mL] | Activity (Pseudomonas aeruginosa) | Activity (Escherichia coli) | MBC (Enterococcus faecium [5]; F935, 48 h) [µg/mL] | MBC (Enterococcus faecalis [6]; CKU-17, 48 h) [µg/mL] | MBC (Staphylococcus aureus [7]) | Ratio (Enterococcus faecium [8]) | MBC (Enterococcus faecalis [9]) [µg/mL] | MIC (Staphylococcus aureus [10]) [µg/mL] | MIC (Enterococcus faecalis [11]) [µg/mL] | MIC (Staphylococcus aureus [12]) [µg/mL] | Ratio (Enterococcus faecalis [13]) | further results |
| --- | --- | --- | --- | --- | --- | --- | --- | --- | --- | --- | --- | --- | --- | --- | --- | --- | --- | --- | --- |
| CC(C)=CC[C@H](OC(=O)C=C(C)C)C1=CC(=O)c2c(O)ccc(O)c2C1=O | 1.6 (≈ 4.32 µM) | 1.56 (≈ 4.21 µM) | <=2 | 2.6 (≈ 7.02 µM) | 3.13 (≈ 8.45 µM) | 1.8 (≈ 4.86 µM) | 3.13 (≈ 8.45 µM) | inactive | inactive | 3.13 (≈ 8.45 µM) | 3.13 (≈ 8.45 µM) | 3.13 µg/mL (≈ 8.45 µM) | <=2 | 3.13 (≈ 8.45 µM) | 1.56 (≈ 4.21 µM) | 3.13 (≈ 8.45 µM) | 1.56 (≈ 4.21 µM) | <=2 | – |
| CC(C)=CC[C@@H](O)C1=CC(=O)c2c(O)ccc(O)c2C1=O [SHIKONIN] | – | 12.5 (≈ 43.4 µM) | <=2 | – | 50 (≈ 173 µM) | – | 25 (≈ 86.7 µM) | inactive | inactive | 50 (≈ 173 µM) | 50 (≈ 173 µM) | 12.5 µg/mL (≈ 43.4 µM) | <=2 | 50 (≈ 173 µM) | 6.25 (≈ 21.7 µM) | 50 (≈ 173 µM) | 6.25 (≈ 21.7 µM) | <=2 | – |
| CC1=CC(=O)c2c(O)cccc2C1=O [PLUMBAGIN] | – | 25 (≈ 133 µM) | >=4 | – | 12.5 (≈ 66.4 µM) | – | 12.5 (≈ 66.4 µM) | – | – | 50 (≈ 266 µM) | 50 (≈ 266 µM) | 25 µg/mL (≈ 133 µM) | >=4 | 100 (≈ 531 µM) | 3.13 (≈ 16.6 µM) | 25 (≈ 133 µM) | 3.13 (≈ 16.6 µM) | >=4 | Ratio (Staphylococcus aureus [14]): >=4; Ratio (Enterococcus faecalis [15]): >=4 |
| CC(C)=CC[C@H](OC(=O)CC(C)C)C1=CC(=O)c2c(O)ccc(O)c2C1=O [ISOVALERYL ALKANNIN] | 0.9 (≈ 2.42 µM) | 1.56 (≈ 4.19 µM) | <=2 | 2.2 (≈ 5.91 µM) | 3.13 (≈ 8.4 µM) | 1.7 (≈ 4.56 µM) | 3.13 (≈ 8.4 µM) | inactive | inactive | 3.13 (≈ 8.4 µM) | 3.13 (≈ 8.4 µM) | 3.13 µg/mL (≈ 8.4 µM) | <=2 | 3.13 (≈ 8.4 µM) | 3.13 (≈ 8.4 µM) | 3.13 (≈ 8.4 µM) | 1.56 (≈ 4.19 µM) | <=2 | Activity (Enterococcus faecium [16]): Active; Activity (Enterococcus faecalis [17]): Active; Activity (Enterococcus faecalis [18]): Active; Activity (Enterococcus faecium [19]): Active |
| Cc1onc(-c2ccccc2)c1C(=O)N[C@@H]1C(=O)N2[C@@H]1SC(C)(C)[C@@H]2C(=O)O [OXACILLIN] | – | 0.39 (≈ 0.971 µM) | – | – | > 100 | – | > 100 | – | – | – | – | inactive | – | 50 (≈ 125 µM) | > 100 | 25 (≈ 62.3 µM) | 0.39 (≈ 0.971 µM) | – | MBC (Enterococcus faecium [5]): inactive; MBC (Enterococcus faecalis [6]): inactive |
| CC(C)=CC[C@H](OC(=O)/C=C/c1ccccc1)C1=CC(=O)c2c(O)ccc(O)c2C1=O [CINNAMOYL ALKANNIN] | 2.4 (≈ 5.74 µM) | 100 (≈ 239 µM) | – | 3.8 (≈ 9.08 µM) | 25 (≈ 59.7 µM) | 3.6 (≈ 8.6 µM) | 25 (≈ 59.7 µM) | inactive | inactive | 100 (≈ 239 µM) | 100 (≈ 239 µM) | > 100 µg/mL | – | > 100 | 50 (≈ 119 µM) | 100 (≈ 239 µM) | 50 (≈ 119 µM) | – | – |
| CC(C)=CC[C@H](O)C1=CC(=O)c2c(O)ccc(O)c2C1=O [ALKANNIN] | 0.8 (≈ 2.77 µM) | 12.5 (≈ 43.4 µM) | <=2 | 1 (≈ 3.47 µM) | 50 (≈ 173 µM) | 0.8 (≈ 2.77 µM) | 25 (≈ 86.7 µM) | inactive | inactive | 50 (≈ 173 µM) | 50 (≈ 173 µM) | 12.5 µg/mL (≈ 43.4 µM) | <=2 | 50 (≈ 173 µM) | 6.25 (≈ 21.7 µM) | 50 (≈ 173 µM) | 6.25 (≈ 21.7 µM) | <=2 | – |
